From ChEMBL document CHEMBL3407373, “Design, synthesis and evaluation of a novel class of glucosamine mimetic peptides containing 1,3-dioxane” (2015)
Counter-ions that a name gives are not always drawn.

Tests used:
Type in all cases: functional
Mus musculus [1] = experiment: Antiinflammatory activity against ICR mouse ear edema model assessed as inhibition of xylene-induced edema at 10 umol/kg, po administered 30 mins prior to xylene challenge measured after 2 hrs relative to vehicle-treated control
Procedure, shortened: (§1)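 Male ICR mice (18-20 g), 12/12 h light/dark, free food and water, acclimated 1 day; groups of twelve. Test agents were given by oral gavage as suspensions in 0.5% CMC, with CMC alone as vehicle control, 30 min before xylene was applied to both surfaces of the right ear; the left ear served as control. At 2 h, mice were decapitated and 8.0 mm ear biopsies were punched and weighed; edema = right minus left weight.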

Mus musculus [2] = experiment: Antiinflammatory activity against ICR mouse ear edema model assessed as inhibition of xylene-induced edema at 1 umol/kg, po administered 30 mins prior to xylene challenge measured after 2 hrs relative to vehicle-treated control; procedure, shortened: as §1
Mus musculus [3] = experiment: Antiinflammatory activity against ICR mouse ear edema model assessed as inhibition of xylene-induced edema at 0.1 umol/kg, po administered 30 mins prior to xylene challenge measured after 2 hrs relative to vehicle-treated control; procedure, shortened: as §1
Mus musculus [4] = experiment: Antiinflammatory activity against ICR mouse ear edema model assessed as inhibition of xylene-induced edema at 100 mg/kg, po administered 30 mins prior to xylene challenge measured after 2 hrs relative to vehicle-treated control; procedure, shortened: as §1

## CC(C)C[C@H](NCCC1OCC(C)(C)CO1)C(=O)N[C@H]1[C@@H](OCc2ccccc2)O[C@H](COCc2ccccc2)[C@@H](OCc2ccccc2)[C@@H]1OCc1ccccc1
Mus musculus [1]
  inhibition in vivo at 10 µmol/kg: 76.7%

## CC[C@H](C)[C@H](NCCC1OCC(C)(C)CO1)C(=O)N[C@H]1C(O)O[C@H](CO)[C@@H](O)[C@@H]1O (some centres not stated)
Mus musculus [1]
  inhibition in vivo at 10 µmol/kg: 88.7%
Mus musculus [2]
  inhibition in vivo at 1 µmol/kg: 70.8%
Mus musculus [3]
  inhibition in vivo at 0.1 µmol/kg: 44.3%

## CC(=O)OC[C@H]1O[C@H](OC(C)=O)[C@H](NC(=O)[C@H](Cc2c[nH]c3ccccc23)NCCC2OCC(C)(C)CO2)[C@@H](OC(C)=O)[C@@H]1OC(C)=O
Mus musculus [1]
  inhibition in vivo at 10 µmol/kg: 80.7%

## CC(=O)OC[C@H]1O[C@H](OC(C)=O)[C@H](NC(=O)[C@H](C)NCCC2OCC(C)(C)CO2)[C@@H](OC(C)=O)[C@@H]1OC(C)=O
Mus musculus [1]
  inhibition in vivo at 10 µmol/kg: 84.2%

## CC(C)C[C@H](NCCC1OCC(C)(C)CO1)C(=O)N[C@H]1C(O)O[C@H](CO)[C@@H](O)[C@@H]1O (some centres not stated)
Mus musculus [1]
  inhibition in vivo at 10 µmol/kg: 81.8%

## CC(C)[C@H](NCCC1OCC(C)(C)CO1)C(=O)N[C@H]1[C@@H](OCc2ccccc2)O[C@H](COCc2ccccc2)[C@@H](OCc2ccccc2)[C@@H]1OCc1ccccc1
Mus musculus [1]
  inhibition in vivo at 10 µmol/kg: 86.2%

## CC(=O)OC[C@H]1O[C@H](OC(C)=O)[C@H](NC(=O)[C@H](CC(C)C)NCCC2OCC(C)(C)CO2)[C@@H](OC(C)=O)[C@@H]1OC(C)=O
Mus musculus [1]
  inhibition in vivo at 10 µmol/kg: 86.6%

## CC(=O)OC[C@H]1O[C@H](OC(C)=O)[C@H](NC(=O)[C@@H](NCCC2OCC(C)(C)CO2)C(C)C)[C@@H](OC(C)=O)[C@@H]1OC(C)=O
Mus musculus [1]
  inhibition in vivo at 10 µmol/kg: 70.6%

## CC1(C)COC(CCN[C@@H](Cc2c[nH]c3ccccc23)C(=O)N[C@H]2[C@@H](OCc3ccccc3)O[C@H](COCc3ccccc3)[C@@H](OCc3ccccc3)[C@@H]2OCc2ccccc2)OC1
Mus musculus [1]
  inhibition in vivo at 10 µmol/kg: 80.1%

## CC(C)[C@H](NCCC1OCC(C)(C)CO1)C(=O)N[C@H]1C(O)O[C@H](CO)[C@@H](O)[C@@H]1O (some centres not stated)
Mus musculus [1]
  inhibition in vivo at 10 µmol/kg: 85.1%

## CC1(C)COC(CCN[C@@H](Cc2c[nH]c3ccccc23)C(=O)N[C@H]2C(O)O[C@H](CO)[C@@H](O)[C@@H]2O)OC1 (some centres not stated)
Mus musculus [1]
  inhibition in vivo at 10 µmol/kg: 80.3%

## CC(=O)OC[C@H]1O[C@H](OC(C)=O)[C@H](NC(=O)[C@H](Cc2ccccc2)NCCC2OCC(C)(C)CO2)[C@@H](OC(C)=O)[C@@H]1OC(C)=O
Mus musculus [1]
  inhibition in vivo at 10 µmol/kg: 86.8%

## CC1(C)COC(CCN[C@@H](Cc2ccccc2)C(=O)N[C@H]2C(O)O[C@H](CO)[C@@H](O)[C@@H]2O)OC1 (some centres not stated)
Mus musculus [1]
  inhibition in vivo at 10 µmol/kg: 81.9%

## CC(=O)Oc1ccccc1C(=O)O [ASPIRIN]
Mus musculus [4]
  inhibition in vivo at 100 mg/kg: 89.5%

## CC1(C)COC(CCN[C@@H](Cc2ccccc2)C(=O)N[C@H]2[C@@H](OCc3ccccc3)O[C@H](COCc3ccccc3)[C@@H](OCc3ccccc3)[C@@H]2OCc2ccccc2)OC1
Mus musculus [1]
  inhibition in vivo at 10 µmol/kg: 87.1%

## CC[C@H](C)[C@H](NCCC1OCC(C)(C)CO1)C(=O)N[C@H]1[C@@H](OCc2ccccc2)O[C@H](COCc2ccccc2)[C@@H](OCc2ccccc2)[C@@H]1OCc1ccccc1
Mus musculus [1]
  inhibition in vivo at 10 µmol/kg: 81.6%

## CC[C@H](C)[C@H](NCCC1OCC(C)(C)CO1)C(=O)N[C@H]1[C@@H](OC(C)=O)O[C@H](COC(C)=O)[C@@H](OC(C)=O)[C@@H]1OC(C)=O
Mus musculus [1]
  inhibition in vivo at 10 µmol/kg: 79.8%

## N[C@H]1C(O)O[C@H](CO)[C@@H](O)[C@@H]1O (some centres not stated) [GLUCOSAMINE HYDROCHLORIDE]
Mus musculus [1]
  inhibition in vivo at 10 µmol/kg: 64.3%

## C[C@H](NCCC1OCC(C)(C)CO1)C(=O)N[C@H]1C(O)O[C@H](CO)[C@@H](O)[C@@H]1O (some centres not stated)
Mus musculus [1]
  inhibition in vivo at 10 µmol/kg: 86.8%

## C[C@H](NCCC1OCC(C)(C)CO1)C(=O)N[C@H]1[C@@H](OCc2ccccc2)O[C@H](COCc2ccccc2)[C@@H](OCc2ccccc2)[C@@H]1OCc1ccccc1
Mus musculus [1]
  inhibition in vivo at 10 µmol/kg: 90.3%
